Source: PubChem BioAssay (The Scripps Research Institute Molecular Screening Center)
Fh CTSL1 inh: Fasciola hepatica cathepsin L1 inhibitors, primary screen, counter-screen for PFM18AAP inhibitor project, biochemical, QFRET, fluorogenic peptide substrate | recombinant F. hepatica cathepsin L1, Z-Leu-Arg-MCA fluorescence | inhibition, % at 5.96 µM | 300,000 tested, 0.49% active | AID 1906, 2009;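 active = inhibition above the mean of all tested compounds plus 3 SD, set per screening campaign, cut at about 17% in these data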;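 note: 0% = plate median of test compound wells and 100% = 1 µM Z-Phe-Ala-diazomethylketone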
HCV NS3 hel inh: inhibitors of HCV NS3 helicase, primary screen, biochemical, Cy5 molecular beacon fluorescence. NS3 helicase DNA unwinding. inhibition, % at 10.9 µM. 290,000 tested, 0.56% active. AID 1800, 2009;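 active = inhibition above the mean of all tested compounds plus 3 SD, set per campaign, cut at about 35% in these data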;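 note: 0% = DMSO wells and 100% = thioflavine S control wells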
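Assay system – hepatitis C virus NS3 helicase domain fragment enzyme · Buffer or medium – MOPS pH 6.5, MgCl2, DTT, Tween20, BSA · Reagent – Cy5/quencher beacon DNA duplex and ATP to start · Compound – single 10.9 µM dose · Timing – 1 h at 25 °C · Technique – Cy5 beacon fluorescence read at start and 1 h · Measure – % inhibition of unwinding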
EBNA-1 inhibitor: EBNA-1 DNA-binding inhibitors, primary screen, biochemical, fluorescence polarization. inhibition, % at 14.8 µM. 300,000 tested, 0.34% active; in the data active = inhibition above about 28%
ZTA counter: ZTA (EBV) inhibition in EBNA-1 counter-screen. ZTA-DNA binding, fluorescence polarization. inhibition, % at 11 µM. 320,000 tested, 0.15% active; in the data active = inhibition above about 33%
Target sequence (P03206 whole entry, looked up): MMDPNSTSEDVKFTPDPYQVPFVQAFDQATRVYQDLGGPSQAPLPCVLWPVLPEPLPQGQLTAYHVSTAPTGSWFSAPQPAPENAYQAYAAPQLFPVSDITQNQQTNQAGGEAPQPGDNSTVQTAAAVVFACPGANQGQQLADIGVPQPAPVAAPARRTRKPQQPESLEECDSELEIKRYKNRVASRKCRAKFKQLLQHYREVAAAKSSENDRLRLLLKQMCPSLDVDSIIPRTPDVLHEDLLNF
NS3 hel confirm: HCV NS3 helicase inhibitors, retest, confirmation, biochemical, Cy5 molecular beacon fluorescence, triplicate. shares compounds with HCV NS3 hel inh. NS3 helicase DNA unwinding. inhibition, % at 10.9 µM. 1,600 tested, 31% active;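 active = inhibition above the mean of all tested compounds plus 3 SD, cutoff set per campaign, cut at about 36% in these data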
DNA FID counter: compounds displacing fluorescent DNA intercalator, artefact control for HCV NS3 helicase inhibitor project, biochemical, FID fluorescence, triplicate. shares compounds with HCV NS3 hel inh. 1,600 tested, 4% active. DNA fluorescent intercalator displacement. AID 1945, 2009. inhibition, % at 7.9 µM; in the data active = inhibition above about 37%;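 note: 0% = vehicle and 100% = reference compound; higher means more displacement of ethidium bromide from the DNA hairpin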
An asterisk follows results filed as active. Only some compounds are listed: those with a hit (about 1.4% of all), similar ones and a draw of the others.

Screening CNCC(=O)Nc1c(C)n[nH]c1C returned Fh CTSL1 inh 3, HCV NS3 hel inh 40*, EBNA-1 inhibitor 6, ZTA counter -4, NS3 hel confirm 4 and DNA FID counter 15.
For O=C(CN1CCCCC1)Nc1cccc(Oc2ccccc2)c1 the results were Fh CTSL1 inh 0, HCV NS3 hel inh -12, EBNA-1 inhibitor 14 and ZTA counter 5.
CCC(=O)Nc1ccc(NC(=S)NC(=O)/C=C/c2ccco2)cc1 was read as Fh CTSL1 inh 3, HCV NS3 hel inh 8, EBNA-1 inhibitor -7 and ZTA counter -1.
Screening Cc1ccc(CSCC2Nc3ccc(C(=O)N4CCN(c5cccc(C)c5)C(C)C4)cc3NC2=O)cc1 (centres undefined) returned Fh CTSL1 inh 2, HCV NS3 hel inh 38*, EBNA-1 inhibitor 0, ZTA counter 10, NS3 hel confirm -9 and DNA FID counter -36.
For COc1cc(CC(CC(=O)O)CC(C)OCc2ccccc2)cc(OC)c1 (centres undefined) the results were Fh CTSL1 inh -3, HCV NS3 hel inh 39*, EBNA-1 inhibitor -6, ZTA counter 0, NS3 hel confirm -12 and DNA FID counter -41.
For COCCOC(=O)C1=C(C)NC(=O)NC1c1ccc(-c2cc(Cl)ccc2Cl)o1 (centres undefined) the results were Fh CTSL1 inh 9, HCV NS3 hel inh 43*, EBNA-1 inhibitor 3, ZTA counter 0, NS3 hel confirm -20 and DNA FID counter -19.
Screening Cc1ccc(CNS(=O)(=O)c2ccc(C(F)(F)F)cc2)n1C returned Fh CTSL1 inh 1, HCV NS3 hel inh -1, EBNA-1 inhibitor 4 and ZTA counter 4.
Screening O=C(Nc1ccccc1C(=O)NC(Cc1c[nH]c2ccccc12)C(=O)O)c1ccccc1 (centres undefined) returned Fh CTSL1 inh -1, HCV NS3 hel inh 40*, EBNA-1 inhibitor -1, ZTA counter -15, NS3 hel confirm 42* and DNA FID counter -36.
Screening COc1cc(/C=C2\C(=N)N3N=C(C)SC3=NC2=O)cc(OC)c1OCCOc1ccccc1C returned Fh CTSL1 inh 0, HCV NS3 hel inh 45*, EBNA-1 inhibitor -12, ZTA counter -5, NS3 hel confirm 17 and DNA FID counter -11.
CCc1c(C)c2ccc(O)c(CN3CCCC3)c2oc1=O was read as HCV NS3 hel inh -7.
For CCCc1cc(Nc2cccc(OCC)c2)n2ncnc2n1 the results were Fh CTSL1 inh 5, HCV NS3 hel inh 4, EBNA-1 inhibitor 7 and ZTA counter -4.
For CCOC(=O)c1cc(-c2ccc(/C=C3/C(=O)NC(=O)C(C#N)=C3C)o2)ccc1Cl the results were Fh CTSL1 inh -1, HCV NS3 hel inh 50*, EBNA-1 inhibitor -1, ZTA counter -8, NS3 hel confirm 71* and DNA FID counter 75*.
`O=C1c2ccccc2NC2(CCCCC2)N1N=C1CCCCC1` gave Fh CTSL1 inh 0, HCV NS3 hel inh 49*, EBNA-1 inhibitor 1, ZTA counter -13, NS3 hel confirm -8 and DNA FID counter -3.
For N#Cc1ccccc1Sc1ccccc1C(=O)NCC(c1ccco1)N1CCCCC1 (centres undefined) the results were ZTA counter 4.
`COc1ccc(C(CC(=O)c2ccccc2)C2CCCCC2=O)cc1` (centres undefined) gave Fh CTSL1 inh 2, HCV NS3 hel inh -10, EBNA-1 inhibitor 2 and ZTA counter 19.
Screening CC(=O)Nc1cn(-c2ccccc2)nc1-c1ccccc1 returned Fh CTSL1 inh -5, HCV NS3 hel inh 2, EBNA-1 inhibitor -10 and ZTA counter 0.
Screening Cc1ccc(C2C(C#N)=C(N)SC(N)=C2C#N)cc1 returned HCV NS3 hel inh 6.
Nc1c(C(=O)NC2CCCC2)sc2nc(-c3cccs3)ccc12 was read as Fh CTSL1 inh 1, HCV NS3 hel inh 56*, EBNA-1 inhibitor -12, ZTA counter 0, NS3 hel confirm -16 and DNA FID counter 6.
For CN(C)c1ccc(C=Nc2ccc(N(C)C)cc2)cc1 the results were Fh CTSL1 inh 1, HCV NS3 hel inh 37*, EBNA-1 inhibitor active, ZTA counter active, NS3 hel confirm 5 and DNA FID counter 17.
